Results: ChEMBL document CHEMBL1123045, “Synthesis of high specific activity [75Br]- and [77Br]bromperidol and tissue distribution studies in the rat” (J Med Chem, 1985)

Legend:
Rattus norvegicus [1] = assay: Distribution in rat liver 15 min after intravenous administration, injected dose/gm; assay type: ADME, organism-based; conditions: in vivo, 0.25 h
Outline: (§1)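 [77Br]Bromperidol at high specific activity (50-100 µCi in 0.1 mL 0.9% NaCl, pH 3) given into the femoral vein of 300-320-g female Sprague-Dawley rats under light ether anesthesia. At each time point, groups of five were decapitated after cardiac-puncture blood sampling. Organs were dissected, blotted, weighed and gamma-counted against an injectate standard. Values are % injected dose/g, mean ± SD, n=5.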

Rattus norvegicus [2] = assay: Distribution in rat liver 1 hr after intravenous administration, injected dose/gm; assay type: ADME, organism-based; conditions: in vivo; outline: as §1
Rattus norvegicus [3] = assay: Distribution in rat muscle 30 min after intravenous administration, injected dose/gm; assay type: ADME, organism-based, Muscle tissue; conditions: in vivo, 0.5 h
Outline: (§2)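 Female Sprague-Dawley rats (300-320 g) under light ether anesthesia received a single injection of [77Br]-labeled tracer (50-100 µCi in 0.1 mL 0.9% NaCl, pH 3) into the femoral vein. Groups of five were decapitated at set times after a cardiac-puncture blood sample. Organs were dissected, blotted and weighed, and counted in a NaI(Tl) well γ-counter. Values are %ID/g against an injectate standard, mean ± SD (n=5).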

Rattus norvegicus [4] = assay: Distribution in rat muscle 4 hr after intravenous administration, injected dose/gm; assay type: ADME, organism-based, Muscle tissue; conditions: in vivo; outline: as §2
Rattus norvegicus [5] = assay: Distribution in rat muscle 5 min after intravenous administration, injected dose/gm; assay type: ADME, organism-based, Muscle tissue; conditions: in vivo; outline: as §2
Rattus norvegicus [6] = assay: Distribution in rat muscle 6 hr after intravenous administration, injected dose/gm; assay type: ADME, organism-based, Muscle tissue; conditions: in vivo; outline: as §2
Rattus norvegicus [7] = assay: Distribution in rat muscle 8 hr after intravenous administration, injected dose/gm; assay type: ADME, organism-based, Muscle tissue; conditions: in vivo; outline: as §2
Rattus norvegicus [8] = assay: Distribution in rat pancreas 15 min after intravenous administration, injected dose/gm; assay type: ADME, organism-based; conditions: in vivo, 0.25 h; outline: as §2
Rattus norvegicus [9] = assay: Distribution in rat pancreas 1 hr after intravenous administration, injected dose/gm; assay type: ADME, organism-based; conditions: in vivo; outline: as §2
Rattus norvegicus [10] = assay: Distribution in rat pancreas 2 hr after intravenous administration, injected dose/gm; assay type: ADME, organism-based; conditions: in vivo; outline: as §2
Rattus norvegicus [11] = assay: Distribution in rat pancreas 30 min after intravenous administration, injected dose/gm; assay type: ADME, organism-based; conditions: in vivo, 0.5 h; outline: as §2
Rattus norvegicus [12] = assay: Distribution in rat pancreas 4 hr after intravenous administration, injected dose/gm; assay type: ADME, organism-based; conditions: in vivo; outline: as §2
Rattus norvegicus [13] = assay: Distribution in rat pancreas 5 min after intravenous administration, injected dose/gm; assay type: ADME, organism-based; conditions: in vivo; outline: as §2
Rattus norvegicus [14] = assay: Distribution in rat pancreas 6 hr after intravenous administration, injected dose/gm; assay type: ADME, organism-based; conditions: in vivo; outline: as §2
Rattus norvegicus [15] = assay: Distribution in rat pancreas 8 hr after intravenous administration, injected dose/gm; assay type: ADME, organism-based; conditions: in vivo; outline: as §2
Rattus norvegicus [16] = assay: Distribution in rat heart 4 hr after intravenous administration, injected dose/gm; assay type: ADME, organism-based; conditions: in vivo; outline: as §1
Rattus norvegicus [17] = assay: Distribution in rat heart 5 min after intravenous administration, injected dose/gm; assay type: ADME, organism-based; conditions: in vivo; outline: as §1
Rattus norvegicus [18] = assay: Distribution in rat heart 6 hr after intravenous administration, injected dose/gm; assay type: ADME, organism-based; conditions: in vivo; outline: as §1
Rattus norvegicus [19] = assay: Distribution in rat heart 8 hr after intravenous administration, injected dose/gm; assay type: ADME, organism-based; conditions: in vivo; outline: as §1
Rattus norvegicus [20] = assay: Distribution in rat intestine 15 min after intravenous administration, injected dose/gm; assay type: ADME, organism-based; conditions: in vivo, 0.25 h; outline: as §1
Rattus norvegicus [21] = assay: Distribution in rat intestine 1 hr after intravenous administration, injected dose/gm; assay type: ADME, organism-based; conditions: in vivo; outline: as §1
Rattus norvegicus [22] = assay: Distribution in rat intestine 2 hr after intravenous administration, injected dose/gm; assay type: ADME, organism-based; conditions: in vivo; outline: as §1
Rattus norvegicus [23] = assay: Distribution in rat intestine 30 min after intravenous administration, injected dose/gm; assay type: ADME, organism-based; conditions: in vivo, 0.5 h; outline: as §1
Rattus norvegicus [24] = assay: Distribution in rat intestine 5 min after intravenous administration, injected dose/gm; assay type: ADME, organism-based; conditions: in vivo; outline: as §1
Rattus norvegicus [25] = assay: Distribution in rat intestine 6 hr after intravenous administration, injected dose/gm; assay type: ADME, organism-based; conditions: in vivo; outline: as §1
Rattus norvegicus [26] = assay: Distribution in rat intestine 8 hr after intravenous administration, injected dose/gm; assay type: ADME, organism-based; conditions: in vivo; outline: as §1
Rattus norvegicus [27] = assay: Distribution in rat kidney, 15 min after intravenous administration, injected dose/gm; assay type: ADME, organism-based; conditions: in vivo, 0.25 h; outline: as §1
Rattus norvegicus [28] = assay: Distribution in rat kidney, 1 hr after intravenous administration, injected dose/gm; assay type: ADME, organism-based; conditions: in vivo; outline: as §1
Rattus norvegicus [29] = assay: Distribution in rat kidney, 2 hr after intravenous administration, injected dose/gm; assay type: ADME, organism-based; conditions: in vivo; outline: as §1
Rattus norvegicus [30] = assay: Distribution in rat kidney, 30 min after intravenous administration, injected dose/gm; assay type: ADME, organism-based; conditions: in vivo, 0.5 h; outline: as §1
Rattus norvegicus [31] = assay: Distribution in rat kidney, 4 hr after intravenous administration, injected dose/gm; assay type: ADME, organism-based; conditions: in vivo; outline: as §1
Rattus norvegicus [32] = assay: Distribution in rat kidney, 5 min after intravenous administration, injected dose/gm; assay type: ADME, organism-based; conditions: in vivo; outline: as §1
Rattus norvegicus [33] = assay: Distribution in rat kidney, 6 hr after intravenous administration, injected dose/gm; assay type: ADME, organism-based; conditions: in vivo; outline: as §1
Rattus norvegicus [34] = assay: Distribution in blood of rat, 8 hr after intravenous administration, injected dose/gm; assay type: ADME, organism-based; conditions: in vivo; outline: as §1
Rattus norvegicus [35] = assay: Distribution in brain of rat, 15 min after intravenous administered, injected dose/gm; assay type: ADME, organism-based; conditions: in vivo, 0.25 h; outline: as §1
Rattus norvegicus [36] = assay: Distribution in brain of rat, 1 hr after intravenous administered, injected dose/gm; assay type: ADME, organism-based; conditions: in vivo; outline: as §1
Rattus norvegicus [37] = assay: Distribution in brain of rat, 2 hr after intravenous administered, injected dose/gm; assay type: ADME, organism-based; conditions: in vivo; outline: as §1
Rattus norvegicus [38] = assay: Distribution in brain of rat, 30 min after intravenous administered, injected dose/gm; assay type: ADME, organism-based; conditions: in vivo, 0.5 h; outline: as §1
Rattus norvegicus [39] = assay: Distribution in brain of rat, 4 hr after intravenous administered, injected dose/gm; assay type: ADME, organism-based; conditions: in vivo; outline: as §1
Rattus norvegicus [40] = assay: Distribution in brain of rat, 5 min after intravenous administered, injected dose/gm; assay type: ADME, organism-based; conditions: in vivo; outline: as §1
Rattus norvegicus [41] = assay: Distribution in brain of rat, 8 hr after intravenous administered, injected dose/gm; assay type: ADME, organism-based; conditions: in vivo; outline: as §1
Rattus norvegicus [42] = assay: Distribution in rat fat 15 min after intravenous administration, injected dose/gm; assay type: ADME, organism-based, Adipose tissue; conditions: in vivo, 0.25 h; outline: as §1
Rattus norvegicus [43] = assay: Distribution in rat fat 1 hr after intravenous administration, injected dose/gm; assay type: ADME, organism-based, Adipose tissue; conditions: in vivo; outline: as §1
Rattus norvegicus [44] = assay: Distribution in rat fat 2 hr after intravenous administration, injected dose/gm; assay type: ADME, organism-based, Adipose tissue; conditions: in vivo; outline: as §1
Rattus norvegicus [45] = assay: Distribution in rat fat 30 min after intravenous administration, injected dose/gm; assay type: ADME, organism-based, Adipose tissue; conditions: in vivo, 0.5 h; outline: as §1
Rattus norvegicus [46] = assay: Distribution in rat fat 5 min after intravenous administration, injected dose/gm; assay type: ADME, organism-based, Adipose tissue; conditions: in vivo; outline: as §1
Rattus norvegicus [47] = assay: Distribution in rat fat 6 hr after intravenous administration, injected dose/gm; assay type: ADME, organism-based, Adipose tissue; conditions: in vivo; outline: as §1
Rattus norvegicus [48] = assay: Distribution in rat fat 8 hr after intravenous administration, injected dose/gm; assay type: ADME, organism-based, Adipose tissue; conditions: in vivo; outline: as §1
Rattus norvegicus [49] = assay: Distribution in rat heart 15 min after intravenous administration, injected dose/gm; assay type: ADME, organism-based; conditions: in vivo, 0.25 h; outline: as §1
Rattus norvegicus [50] = assay: Distribution in rat heart 1 hr after intravenous administration, injected dose/gm; assay type: ADME, organism-based; conditions: in vivo; outline: as §1

- Distribution (Rattus norvegicus [1]): 2.19%
- Distribution (Rattus norvegicus [2]): 2.99%
- Distribution (Rattus norvegicus [3]): 0.23%
- Distribution (Rattus norvegicus [4]): 0.12%
- Distribution (Rattus norvegicus [5]): 0.32%
- Distribution (Rattus norvegicus [6]): 0.13%
- Distribution (Rattus norvegicus [7]): 0.1%
- Distribution (Rattus norvegicus [8]): 4.72%
- Distribution (Rattus norvegicus [9]): 4.23%
- Distribution (Rattus norvegicus [10]): 3.76%
- Distribution (Rattus norvegicus [11]): 5.2%
- Distribution (Rattus norvegicus [12]): 3.51%
- Distribution (Rattus norvegicus [13]): 3.16%
- Distribution (Rattus norvegicus [14]): 2.83%
- Distribution (Rattus norvegicus [15]): 2.05%
- Distribution (Rattus norvegicus [16]): 0.36%
- Distribution (Rattus norvegicus [17]): 2.29%
- Distribution (Rattus norvegicus [18]): 0.39%
- Distribution (Rattus norvegicus [19]): 0.3%
- Distribution (Rattus norvegicus [20]): 0.91%
- Distribution (Rattus norvegicus [21]): 0.89%
- Distribution (Rattus norvegicus [22]): 0.82%
- Distribution (Rattus norvegicus [23]): 0.83%
- Distribution (Rattus norvegicus [24]): 0.39%
- Distribution (Rattus norvegicus [25]): 0.98%
- Distribution (Rattus norvegicus [26]): 0.85%
- Distribution (Rattus norvegicus [27]): 4.69%
- Distribution (Rattus norvegicus [28]): 4.11%
- Distribution (Rattus norvegicus [29]): 2.93%
- Distribution (Rattus norvegicus [30]): 5.01%
- Distribution (Rattus norvegicus [31]): 1.95%
- Distribution (Rattus norvegicus [32]): 4.96%
- Distribution (Rattus norvegicus [33]): 1.93%
- Distribution (Rattus norvegicus [34]): 0.02%
- Distribution (Rattus norvegicus [35]): 3.04%
- Distribution (Rattus norvegicus [36]): 2.48%
- Distribution (Rattus norvegicus [37]): 1.85%
- Distribution (Rattus norvegicus [38]): 2.82%
- Distribution (Rattus norvegicus [39]): 1.61%
- Distribution (Rattus norvegicus [40]): 2.26%
- Distribution (Rattus norvegicus [41]): 1.29%
- Distribution (Rattus norvegicus [42]): 0.16%
- Distribution (Rattus norvegicus [43]): 0.22%
- Distribution (Rattus norvegicus [44]): 0.18%
- Distribution (Rattus norvegicus [45]): 0.2%
- Distribution (Rattus norvegicus [46]): 0.05%
- Distribution (Rattus norvegicus [47]): 0.19%
- Distribution (Rattus norvegicus [48]): 0.18%
- Distribution (Rattus norvegicus [49]): 1.37%
- Distribution (Rattus norvegicus [50]): 0.55%
SMILES: O=C(CCCN1CCC(O)(c2ccc(Br)cc2)CC1)c1ccc(F)cc1 [BROMPERIDOL]
